Screening data deposited in PubChem BioAssay by several laboratories.
C8 TRAIL sens: caspase-8 TRAIL sensitization. NB7+C8 cells + TRAIL, ATPlite viability luminescence. inhibition (viability loss, TRAIL sensitization), % at 10 µM. 360,000 compounds, 1% hits;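 active means compounds causing at least 50% loss of cell viability in the single-dose screen, relative to plate controls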
Wee1 stabilizer: inhibitors of human Wee1 degradation; reporter increase, % at 5 µM; AID 1321; P30291; 220,000 compounds, 1.2% hits; HeLa Luc-Wee1K328M stability, luciferase luminescence; 100% = proteasome inhibitor MG132 effect;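 active means activation above the mean of all tested compounds plus 3 SD, set per screening run, cut at about 8.8% in these data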;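 further: cells exposed to compound for 20 h before luminescence read; 0% = DMSO alone and 100% = MG132 at 30 µM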
PKD1 kinase inh: inhibitors of human PKD1 kinase | inhibition, % (test concentration not listed) | 200,000 compounds, 0.056% hits | PKD1 kinase fluorescence polarization assay; in the data active means inhibition above about 50%
Target sequence (Q15139 whole entry, looked up): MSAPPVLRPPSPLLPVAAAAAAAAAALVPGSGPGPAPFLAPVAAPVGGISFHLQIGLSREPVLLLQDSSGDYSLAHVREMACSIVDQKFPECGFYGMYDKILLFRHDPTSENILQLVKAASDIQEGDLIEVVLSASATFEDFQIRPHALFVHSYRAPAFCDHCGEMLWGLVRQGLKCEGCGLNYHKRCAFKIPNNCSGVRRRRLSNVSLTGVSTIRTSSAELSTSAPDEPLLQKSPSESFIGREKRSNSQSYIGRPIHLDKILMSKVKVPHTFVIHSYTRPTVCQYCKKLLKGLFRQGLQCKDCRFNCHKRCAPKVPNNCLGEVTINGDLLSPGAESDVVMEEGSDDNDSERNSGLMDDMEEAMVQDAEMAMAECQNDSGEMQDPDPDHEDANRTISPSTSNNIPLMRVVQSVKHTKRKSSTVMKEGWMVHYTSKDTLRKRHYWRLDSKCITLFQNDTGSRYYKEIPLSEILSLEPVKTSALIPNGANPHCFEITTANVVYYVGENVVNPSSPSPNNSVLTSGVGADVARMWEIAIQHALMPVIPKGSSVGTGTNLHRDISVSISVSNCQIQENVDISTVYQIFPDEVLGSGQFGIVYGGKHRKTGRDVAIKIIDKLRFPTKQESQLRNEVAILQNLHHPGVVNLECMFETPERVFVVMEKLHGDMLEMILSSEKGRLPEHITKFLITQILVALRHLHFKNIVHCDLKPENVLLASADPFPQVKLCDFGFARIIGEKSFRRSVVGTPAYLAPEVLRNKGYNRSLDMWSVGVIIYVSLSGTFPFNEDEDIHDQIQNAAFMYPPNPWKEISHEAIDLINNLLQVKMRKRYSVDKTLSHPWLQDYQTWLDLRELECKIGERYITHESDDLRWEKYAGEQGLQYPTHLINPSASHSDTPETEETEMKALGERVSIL
FLuc inh counter: counter-screen for luciferase assay inhibitors: firefly luciferase inhibition. ATPLite firefly luciferase biochemical luminescence, 10 min. inhibition, % at 10 µM. 200,000 compounds, 1.5% hits. P08659;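 active means inhibition above about 50% when tested at 10 µM, limit read from the data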
FLuc stim CS: affects firefly luciferase, flagging false hits in luciferase stimulation screens; P08659; ATPlite luciferase biochemical, luminescence, 10 min; 0 = ATP-free wells, 1 = DMSO control; activation factor at 10 µM; 200,000 tested, under 10 active; AID 1027;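 active means luciferase activation factor, scaled between plate controls, of at least 2 with compound at 10 µM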
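System: luciferase plus luciferin reagent, cell-free; medium: PBS as buffer for the ATP substrate; dosing: test compounds dosed from 2 mM stocks in 100% DMSO; timing: 10 min post-reagent at room temperature; measured by: luminescence measurement of luciferase light output; evaluation: luciferase activation, seen as luminescence increase over controls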
PPC-1+TRAIL kill: kills PPC-1 cancer cells in the presence of TRAIL; AID 1443; cell killing (% activity), % at 4 µM or 5 µM; 220,000 compounds, 0.41% hits; PPC-1 cells + TRAIL, ATPLite viability luminescence;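 active means cell killing above 50% in the first pass at 4 µM, then a duplicate retest at 5 µM averaging 50% or more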;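 further: plate controls were cells with TRAIL plus DMSO for no effect and medium-only wells lacking cells for full effect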
The depositor's hits bear a star; nt = not tested or not shown. The list is not random: actives were taken first. Their share in the collection is about 2.2%.

SMILES	C8 TRAIL sens	Wee1 stabilizer	PKD1 kinase inh	FLuc inh counter	FLuc stim CS	PPC-1+TRAIL kill
O=C(NC1CCCCC1)C(=O)c1c[nH]c2ccccc12	7	nt	nt	nt	nt	nt
NC(c1csc(NC(=O)Nc2ccc(OC(F)(F)F)cc2)n1)C1CCCCC1 (stereo not given)	85*	nt	nt	nt	nt	nt
O=C(/C=C/c1cccs1)Nc1cccnc1	26	4	-7	62*	0.4	32
CC(C)n1c(=S)[nH]c2ccccc2c1=O	6	0	1	-1	1	16
O=C1c2ccccc2CN1c1ccccc1	15	nt	nt	nt	nt	nt
CCCCn1c(C23CC4CC(CC(C4)C2)C3)n[nH]c1=S	1	nt	nt	nt	nt	nt
CCOC(=O)c1sc(NC(=O)C2CCC2)cc1C	17	-3	0	50*	0.5	33
CC(C)(C)c1ccc(O)c(O)c1	-19	nt	nt	nt	nt	nt
Cc1c(Cl)cnc(NC(=O)CSc2n[nH]c(N)n2)c1Cl	-5	nt	nt	nt	nt	nt
COc1cccc(/C=N/Nc2cc(Cl)nc(C)n2)c1O	9	-2	4	54*	0.5	26
CCCc1cc(=O)[nH]c(SCC(=O)c2c(N)n(C3CC3)c(=O)[nH]c2=O)n1	85*	nt	nt	nt	nt	nt
COc1ccc(S(=O)(=O)N2CCOCC2)cc1NC(=O)c1ccncc1	-3	nt	nt	nt	nt	nt
Cc1cccc(-n2ncc3c(NCCCO)ncnc32)c1	33	5	-5	53*	0.5	33
O=[N+]([O-])c1ccc(O)c(C2=NNC(c3ccccc3F)C2)c1 (stereo not given)	21	9.6*	nt	nt	nt	0
CC(=O)Nc1cc2c(cc1C(C)=O)OCCO2	-3	9.0*	-1	1	1	17
CC(C)CN(C(=O)COC(=O)c1c(Cl)ccc(Cl)c1Cl)C1CCS(=O)(=O)C1 (stereo not given)	-9	8.8*	-9	-2	1	26
COc1cc2c(c(O)c1OC)C1Cc3ccc(OC)c(OC)c3CN1CC2 (stereo not given)	0	nt	nt	nt	nt	nt
O=S(=O)(c1ccc(F)cc1)N1CCCN(c2nccc(C(F)(F)F)n2)CC1	-6	9.5*	nt	nt	nt	14
COc1ccc(NC(=O)CSCC(=O)Oc2c(OC)cccc2OC)cc1	-3	nt	nt	nt	nt	nt
COc1ccc(NC(=O)CSc2nc(C)c3c(c2C#N)CCCC3)cc1	-16	-1	0	-7	1.1	0
COc1ccc(/C=N/NC(=O)c2[nH]ncc2Br)c(OC)c1	-12	-1	-5	85*	0.2	14
CC(=O)C1=C(O)C(=O)N(c2nccs2)C1c1ccc(F)cc1 (stereo not given)	-2	-2	-7	-8	1.1	0
Oc1ccccc1-c1cc(-c2ccc3c(c2)OCCO3)n[nH]1	53*	3	-14	66*	0.3	43
C#CCOCCOCCOCCNc1nc(N2CCN(C(=O)[C@H](CCC(=O)O)n3cc([C@@H](N)[C@H](C)CC)nn3)CC2)nc(N2CCN(C(=O)[C@H](CCC(=O)O)n3cc([C@@H](N)CCSC)nn3)CC2)n1	-9	nt	nt	nt	nt	nt
Nc1nnnn1/N=C/C(Br)=C/c1ccccc1	59*	1	6	2	1	8
SMILES	C8 TRAIL sens	Wee1 stabilizer	PKD1 kinase inh	FLuc inh counter	FLuc stim CS	PPC-1+TRAIL kill
Cc1cc(/C=C2\C(=O)NN(c3ccccc3)C2=O)c(C)n1-c1ccccc1O	3	1	nt	nt	nt	28
Cc1cc(/C=C2/C(=O)NN(c3ccccc3)C2=O)c(C)n1-c1ccc(O)cc1	88*	2	-2	95*	0	79*
O=C(Nc1ccc2ccccc2c1)c1ccccc1Cl	39	nt	nt	nt	nt	nt
CCN(CC)C(=O)CS(=O)(=O)CC(=O)Nc1cc(OCCOC)c(Cl)cc1Cl	4	1	0	-4	1	14
O=C(O)c1ccc(NC2=C/C(=N/S(=O)(=O)c3cccs3)c3ccccc3C2=O)cc1	55*	nt	nt	nt	nt	nt
CCCc1cc(=O)oc2c3c(c4c(c12)OC(C)(C)C=C4)OC(C)C(C)C3O (stereo not given)	78*	5	nt	nt	nt	-18
C=CC[N@@+]12CC[C@]34c5ccccc5N5/C=C6\C7N(/C=C(\C53)[C@@H](C[C@@H]41)/C(=C/CO)C2)c1ccccc1[C@@]71CC[N@@+]2(CC=C)C/C(=C\CO)[C@@H]6C[C@@H]12 (stereo not given in full)	-7	nt	nt	nt	nt	nt
COc1cccc(NC(=O)c2cnsn2)c1	-15	0	2	0	1	-7
O=C(COc1ccc(C(F)(F)F)cc1[N+](=O)[O-])Nc1cccc(C(F)(F)F)c1	8	-4	11	-5	1.1	52*
COc1ccc(NC(=O)c2cc(-c3ccncc3)nc3ccc(Br)cc23)cc1OC	54*	nt	nt	nt	nt	nt
CCOc1ccc(NC(=O)c2ccccc2OCC(=O)c2ccccc2)cc1	43	-3	-3	61*	0.4	35
O=CN1CCCN(C(=O)CC2C(=O)NCCN2Cc2cccc(Oc3ccccc3)c2)CC1 (stereo not given)	-4	nt	nt	nt	nt	nt
Cn1ncc(Br)c1C(=O)Nc1cccc(C(F)(F)F)c1	-9	-4	nt	nt	nt	10
COCCN(Cc1ccccc1)C(=O)c1ccc2c(=O)n3c(nc2c1)CCC3	-14	nt	nt	nt	nt	nt
COc1cc(C2NC(=O)CCC2[N+](=O)[O-])c(OC)cc1Br (stereo not given)	-22	nt	nt	nt	nt	nt
CCc1ccc(NC(=O)CCCNC(=O)Cn2cnc3sc(C)c(C)c3c2=O)cc1	-7	nt	nt	nt	nt	nt
O=C(NNC1=NS(=O)(=O)c2ccccc21)c1ccc([N+](=O)[O-])cc1	61*	nt	nt	nt	nt	nt
COC(=O)c1ccc(NC(=O)CNC(=O)C2CCCCC2)c(C)c1	-5	10*	3	-5	1.1	26
COc1ccc2oc(-c3ccc(NC(=O)c4ccc(N5CCOCC5)c([N+](=O)[O-])c4)cc3)nc2c1	50*	2	-5	-9	1.1	14
CCOC(=O)N1CCN(C(=O)C[C@@H]2C[C@@]3(C(=O)OC)CCCCC=C3N(Cc3ccccc3)C2=O)CC1	6	nt	nt	nt	nt	nt
CCCCCCOC(=O)c1ccc(N)cc1	-8	5	nt	nt	nt	-7
CCc1cc2c(COC(=O)c3cccc(NS(C)(=O)=O)c3)cc(=O)oc2cc1O	20	nt	nt	nt	nt	nt
CCOc1cc(C(=O)O/N=C(\N)c2ccccn2)cc(OCC)c1OCC	61*	nt	nt	nt	nt	nt
Cc1ccc(C(=O)Nc2nc3ccccc3[nH]2)cc1	93*	nt	nt	nt	nt	nt
COc1ccc(NC(=O)C/C(C)=N/NC(=O)C(=O)NC(C)C)c(OC)c1	1	9.7*	-7	-4	1	7
Cc1ccc(NC(=O)COC(=O)Cc2csc(-c3ccc(Cl)cc3)n2)cc1C	-2	15*	-6	2	1	13
Cc1ccnc(NC(=O)c2cc3ccccc3o2)c1	86*	nt	nt	nt	nt	nt
CC(=O)Nc1ccc(S(=O)(=O)N(C)CC(=O)OCC(=O)N(C)C2CCS(=O)(=O)C2)cc1 (stereo not given)	-28	nt	nt	nt	nt	nt
